Measured values from different studies.
Lines come from different studies, so protocols differ.
Target: MAP kinase-interacting serine/threonine-protein kinase 2 (MKNK2, Homo sapiens, UniProt Q9HBH9)

| Structure (SMILES) | read-out | technique | concentration | remaining binding |
| --- | --- | --- | --- | --- |
| COCCOc1nc(-c2ccc(Cl)nc2)nc2c1CN(C(=O)c1ncn3ccccc13)CC2 | cell-free assay | competition with immobilised ligand | 0.1 µM | 100% |
| Cc1cnc(Nc2ccc(C(=O)N3CCC(N4CCCC4)CC3)cc2)nc1-c1cc2ccccc2s1 | binding | competition with immobilised ligand | 1 µM | 5.4% |
| C[C@@H]1CN(c2ccc3ncc(-c4ccc5[nH]nc(C6CC6)c5c4)n3n2)C[C@H](C)O1 | binding | competition with immobilised ligand | 50 nM | 75% |
| N[C@@H]1CCN(c2nccc(-c3cnn4ncccc34)n2)C1 | binding | – | 1 µM | 14% |
| O=C(c1ccc(Nc2nccc(-c3cc4ccccc4s3)n2)cc1)N1CCC(N2CCCC2)CC1 | binding | competition with immobilised ligand | 1 µM | 4.6% |
| CN(c1nccc(-c2cnn3ncccc23)n1)C1CC1 | binding | – | 1 µM | 77% |
| CNCc1ccccc1-c1csc([C@H](C)Nc2nc(C)nc3cc(OC)c(OC)cc23)c1 | cell-free assay | competition with immobilised ligand | 1 µM | 71% |
| O=C(Nc1c[nH]nc1C(=O)NC1CCNCC1)c1cc(F)cc(F)c1 | binding | competition with immobilised ligand | 1 µM | 100% |
| N#Cc1ccccc1CSc1nnc2c(n1)[nH]c1ccccc12 | binding | competition with immobilised ligand | 10 µM | 95% |
| COc1ccnn2ncc(-c3ccnc(N(C)C)n3)c12 | binding | – | 1 µM | 78% |
| CO[C@@H](C)c1c(Nc2ccc([C@H](N(C)C(=O)C3CCS(=O)(=O)CC3)C(F)(F)F)cc2)cnc2cc(Cl)nn12 | cell-free assay | competition with immobilised ligand | 1 µM | 100% |
| CCN1CCN(Cc2ccc(C(=O)Nc3ccc(C)c(Oc4ccc5c(c4)CC(=O)N5)c3)cc2C(F)(F)F)CC1 | binding | competition with immobilised ligand | 1 µM | 95% |
| O=C(O)c1cc(-c2ccc(C3CCNCC3)cc2)c2ccc(-c3ccc(C(F)(F)F)cc3)cc2c1 | cell-free assay | competition with immobilised ligand | 1 µM | 100% |
| c1cnn2ncc(-c3ccnc(N4CCC45COC5)n3)c2c1 | binding | – | 1 µM | 3.3% |
| CNC(=O)Nc1ccc2c(c1)[C@@]1(CC2)OC(=O)N(CC(=O)N(Cc2ccc(F)cc2)[C@@H](C)C(F)(F)F)C1=O | cell-free assay | competition with immobilised ligand | 1 µM | 76% |
| C[C@H]1CCN(c2nccc(-c3cnn4ncccc34)n2)C1 | binding | – | 1 µM | 2.3% |
| COc1cnc(Nc2cccc(S(N)(=O)=O)c2)nc1N1CCN(c2ccccc2)C(=O)C1 | binding | competition with immobilised ligand | 1 µM | 59% |
